Assay results as given in ChEMBL document CHEMBL3751740, “New MKLP-2 inhibitors in the paprotrain series: Design, synthesis and biological evaluations” (Bioorg Med Chem, 2016).
The source made the active and inactive calls. The rule behind the calls is not given here.

Tests used:
[1] = test system: KB; assay: Growth inhibition of human KB cells at 10 uM after 72 hrs by MTS assay; format: functional; details: read-out: GI
How it was run: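 KB cells were grown in DMEM with 25 mM glucose and 10% FCS at 37 °C, 5% CO2, and seeded at 500 cells/well. 24 h later, compound in DMSO (1% final) was added at 10 µM or 1 µM for 72 h; controls received DMSO alone. Runs were in duplicate. Viable cells were read with MTS at 490 nm.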

[2] = Growth inhibition of human HCT116 cells incubated for 4 days by WST-1 assay; format: functional; details: HCT-116, 96 h
How it was run: (§1)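 Cells were kept at 37 °C under 5% CO2 and plated on day 0 at 500–5000 cells/well. On day 1 they received ten concentrations from 0.0025 to 50 µM (final), in triplicate. On day 4 WST-1 was added, followed by 30 min–4 h incubation and absorbance at 450 nm. GI50 is the concentration killing 50% of cells.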

[3] = test system: MCF7; assay: Growth inhibition of human MCF7 cells incubated for 4 days by WST-1 assay; format: functional; details: MCF7, 96 h; how it was run: as §1
[4] = test system: HT-29; assay: Growth inhibition of human HT-29 cells incubated for 4 days by WST-1 assay; format: functional; details: HT-29, 96 h; how it was run: as §1
[5] = Growth inhibition of human PK59 cells incubated for 4 days by WST-1 assay; format: functional; details: PK-59, 96 h; how it was run: as §1
[6] = test system: A549; assay: Growth inhibition of human A549 cells incubated for 4 days by WST-1 assay; format: functional; details: A549, 96 h; how it was run: as §1
[7] = test system: NCI-H460; assay: Growth inhibition of human NCI-H460 cells incubated for 4 days by WST-1 assay; format: functional; details: NCI-H460, 96 h; how it was run: as §1
[8] = species on record: Ovis aries; assay: Inhibition of sheep brain tubulin polymerization by UV spectrophotometric analysis; details: concentration not given here
How it was run: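 Tubulin purified from sheep brain by two assembly/disassembly cycles, about 2–3 mg/mL in 0.1 M MES, 0.5 mM MgCl2, 1 mM EGTA, 1 mM GTP, pH 6.6. Compound in DMSO added at 0 °C, then moved to a 37 °C thermostated cell. Assembly followed by turbidity at 350 nm for a few min.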

[9] = Growth inhibition of human MIAPaCa2 cells incubated for 4 days by WST-1 assay; format: functional; details: MIA PaCa-2, 96 h; how it was run: as §1
[10] = test system: MDA-MB-231; assay: Growth inhibition of human MDA-MB-231 cells incubated for 4 days by WST-1 assay; format: functional; details: MDA-MB-231, 96 h; how it was run: as §1
[11] = test system: HepG2; assay: Growth inhibition of human HepG2 cells incubated for 4 days by WST-1 assay; format: functional; details: HepG2, 96 h; how it was run: as §1
[12] = test system: K562; assay: Growth inhibition of human K562 cells incubated for 4 days by WST-1 assay; format: functional; details: K562, 96 h; how it was run: as §1
[13] = species on record: Ovis aries; assay: Induction of sheep brain microtubule disassembly by UV spectrophotometric analysis
How it was run: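 Sheep brain tubulin, purified by two assembly/disassembly cycles and held in MES buffer with GTP at pH 6.6, was polymerized at 37 °C for 10 min. Compound was then added to the MTs at 0 °C and depolymerization was followed over the next few minutes by turbidity at 350 nm.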

GI50 [3]: > 50 µM
GI50 [4]: > 50 µM
GI50 [6]: > 50 µM
GI50 [7]: > 50 µM
inhibition [8]: 11%
GI50 [10]: > 50 µM
GI50 [11]: > 50 µM
GI50 [12]: 21.6 µM
Activity [13]: inactive
SMILES: N#C/C(=C\c1cccnc1)c1c[nH]c2ccccc12
inhibition of growth at 10 µM [1]: 27%
GI50 [2]: > 50 µM
IC25 [3]: 28.6 µM
IC25 [4]: 7.5 µM
GI50 [5]: > 50 µM
IC25 [7]: 18.5 µM
GI50 [9]: > 50 µM
